Among the data in ChEMBL document CHEMBL3232792, “Cyclic secondary sulfonamides: unusually good inhibitors of cancer-related carbonic anhydrase enzymes” (J Med Chem, 2014) are Ki and pKa values, retold here.

In one data set the target is Carbonic anhydrase 2 (Homo sapiens, UniProt P00918). Nature of the data set: Inhibition of human recombinant carbonic anhydrase 2 expressed in Escherichia coli by stopped flow CO2 hydration assay.
A further data set deals with Carbonic anhydrase 9 (Homo sapiens, UniProt Q16790). The data set can be described thus: Inhibition of human recombinant carbonic anhydrase 9 expressed in Escherichia coli by stopped flow CO2 hydration assay. In outline: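 Recombinant human CA IX produced in E. coli, used at 8.0 nM; CO2 hydration activity followed by stopped-flow. IC50 is taken from seven-concentration dose–response curves fitted by nonlinear least squares, mean of at least three determinations. Ki is derived by Cheng–Prusoff, Ki = IC50/(1 + [S]/Km), where [S] is the CO2 concentration used.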

The target of a further data set is Carbonic anhydrase 1 (Homo sapiens, UniProt P00915). The data set can be described thus: Inhibition of human recombinant carbonic anhydrase 1 expressed in Escherichia coli by stopped flow CO2 hydration assay.
Chain of Carbonic anhydrase 1 (P00915 whole entry): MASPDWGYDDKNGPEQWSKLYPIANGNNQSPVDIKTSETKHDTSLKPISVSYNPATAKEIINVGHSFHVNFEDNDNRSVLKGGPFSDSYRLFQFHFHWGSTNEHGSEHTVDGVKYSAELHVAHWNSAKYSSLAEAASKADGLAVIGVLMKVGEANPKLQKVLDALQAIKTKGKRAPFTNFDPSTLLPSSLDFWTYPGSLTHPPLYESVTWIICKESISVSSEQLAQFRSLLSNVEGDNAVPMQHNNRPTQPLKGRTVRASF
The next data set deals with Carbonic anhydrase 4 (Homo sapiens, UniProt P22748).
Chain of Carbonic anhydrase 4 (P22748 whole entry): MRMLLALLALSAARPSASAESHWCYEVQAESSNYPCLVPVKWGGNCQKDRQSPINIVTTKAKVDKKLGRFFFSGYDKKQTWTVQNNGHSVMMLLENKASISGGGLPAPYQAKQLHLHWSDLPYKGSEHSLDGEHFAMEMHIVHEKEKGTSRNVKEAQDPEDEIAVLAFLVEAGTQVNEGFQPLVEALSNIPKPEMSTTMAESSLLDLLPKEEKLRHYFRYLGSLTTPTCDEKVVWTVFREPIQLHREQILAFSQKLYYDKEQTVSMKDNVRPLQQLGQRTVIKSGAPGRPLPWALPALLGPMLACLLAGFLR
The target of data set [1] is Carbonic anhydrase 5A, mitochondrial (Homo sapiens, UniProt P35218).
Chain of Carbonic anhydrase 5A, mitochondrial (P35218 whole entry): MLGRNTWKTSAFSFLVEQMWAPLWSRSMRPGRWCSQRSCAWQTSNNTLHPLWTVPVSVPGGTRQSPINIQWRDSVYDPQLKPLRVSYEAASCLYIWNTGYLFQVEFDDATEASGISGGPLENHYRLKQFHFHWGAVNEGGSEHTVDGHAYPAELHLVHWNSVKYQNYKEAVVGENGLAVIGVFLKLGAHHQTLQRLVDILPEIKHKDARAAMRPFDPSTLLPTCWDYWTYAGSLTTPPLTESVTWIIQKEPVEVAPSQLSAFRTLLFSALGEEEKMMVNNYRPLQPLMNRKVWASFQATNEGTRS
For data set [2], the target named is Carbonic anhydrase 5B, mitochondrial (Homo sapiens, UniProt Q9Y2D0).
Chain of Carbonic anhydrase 5B, mitochondrial (Q9Y2D0 whole entry): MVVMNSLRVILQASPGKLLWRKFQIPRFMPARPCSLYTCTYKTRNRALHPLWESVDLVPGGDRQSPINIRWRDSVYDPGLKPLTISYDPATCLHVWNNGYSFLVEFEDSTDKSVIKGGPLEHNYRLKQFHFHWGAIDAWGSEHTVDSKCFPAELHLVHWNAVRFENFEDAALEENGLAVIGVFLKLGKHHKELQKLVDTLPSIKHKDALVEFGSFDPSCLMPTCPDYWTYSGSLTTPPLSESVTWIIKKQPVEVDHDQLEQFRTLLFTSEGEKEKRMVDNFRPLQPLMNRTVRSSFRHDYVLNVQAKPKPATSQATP
The next data set addresses Carbonic anhydrase 7 (Homo sapiens, UniProt P43166).

Chain of Carbonic anhydrase 7 (P43166 whole entry): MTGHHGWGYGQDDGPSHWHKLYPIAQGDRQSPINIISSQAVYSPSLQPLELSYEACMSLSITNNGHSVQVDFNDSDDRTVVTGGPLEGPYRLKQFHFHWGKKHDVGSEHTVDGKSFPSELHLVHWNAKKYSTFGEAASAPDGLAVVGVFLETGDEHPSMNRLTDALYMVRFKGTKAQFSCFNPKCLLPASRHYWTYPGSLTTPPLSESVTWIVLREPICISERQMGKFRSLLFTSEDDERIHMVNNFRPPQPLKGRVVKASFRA

On to `COc1ccc(-c2cn(-c3ccc4c(c3)S(=O)(=O)NC4=O)nn2)c(C)c1`, for which the Ki on Carbonic anhydrase 2 is more than 50000 nM; on Carbonic anhydrase 9, 95.7 nM.
`O=C1NS(=O)(=O)c2cc(-n3cc(CO[C@@H]4O[C@H](CO)[C@@H](O)[C@H](O)[C@H]4O)nn3)ccc21`: the Ki was more than 50000 nM at Carbonic anhydrase 1, more than 50000 nM on Carbonic anhydrase 2 and 49.5 nM on Carbonic anhydrase 9.
Consider `Nc1ccc2c(c1)S(=O)(=O)NC2=O`, for which the Ki at Carbonic anhydrase 1 is more than 50000 nM; on Carbonic anhydrase 2, more than 50000 nM; on Carbonic anhydrase 9 it was 610 nM.
Take `Cc1cccc(-c2cn(-c3ccc4c(c3)S(=O)(=O)NC4=O)nn2)c1`: the inhibitory constant (Ki) at Carbonic anhydrase 1 is more than 50000 nM; at Carbonic anhydrase 9, 89.7 nM.
Consider `COc1ccc(-c2cn(-c3ccc4c(c3)S(=O)(=O)NC4=O)nn2)cc1`, for which the Ki was more than 50000 nM on Carbonic anhydrase 2 and 341 nM on Carbonic anhydrase 9.
As to `Cc1cc(-c2cn(-c3ccc4c(c3)S(=O)(=O)NC4=O)nn2)ccc1F`, the Ki at Carbonic anhydrase 1 is more than 50000 nM; on Carbonic anhydrase 9, 47.8 nM.
On to `[N-]=[N+]=Nc1ccc2c(c1)S(=O)(=O)NC2=O`, for which the Ki at Carbonic anhydrase 9 was found to be 466 nM.
In the case of `O=C1NS(=O)(=O)c2cc(-n3cc(-c4ccccc4)nn3)ccc21`, the Ki at Carbonic anhydrase 1 was more than 50000 nM; on Carbonic anhydrase 9, 484 nM.
Regarding `O=C1NS(=O)(=O)c2cc([N+](=O)[O-])ccc21`, the Ki on Carbonic anhydrase 1 and on Carbonic anhydrase 2 was more than 50000 nM in each case.
In the case of `O=C1NS(=O)(=O)c2cc(-n3cc(-c4ccccc4C(F)(F)F)nn3)ccc21`, the Ki was more than 50000 nM at Carbonic anhydrase 2 and 443 nM at Carbonic anhydrase 9.
As for `O=C1NS(=O)(=O)c2ccccc21` [SACCHARIN], the Ki on Carbonic anhydrase 4 turned out to be 7920 nM; in data set [1] it was 10100 nM; in data set [2], 7210 nM; on Carbonic anhydrase 7, 10 nM. The pKa in the data set “physchem” was 1.3.

By Ki is commonly meant a dissociation constant, usually derived from enzyme kinetics or from competition with a known ligand. The term pKa denotes the negative logarithm of the acid dissociation constant.
